# Scp1 inh = inhibitors of human Scp-1 phosphatase. inhibition, % at 20 µM. hit rate 0.88% among 340,000. Q9GZU7. Recombinant Scp1, phosphopeptide, malachite green phosphate absorbance;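 active = inhibition above about 50% at 20 µM, limit read from the data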
#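 Test system: SCP-1 phosphatase catalytic domain, residues 76-261; measured by: colorimetric phosphate reagent with accelerator and stabiliser, absorbance at 630 nm; timing: enzyme reaction 45 min at room temperature, colour 5 min, stabilisation 30 min; also added: Phosphorylated 17-residue peptide substrate; compound dosing: one concentration, 20 µM, with 1.0% DMSO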
# Rpn11 inh = blocks the human proteasome subunit Rpn11. human 26S proteasome, Ub4-pepOG fluorescence polarization; 20S core pre-blocked with epoxomicin. O00487. AID 588493. hit rate 0.59% among 360,000. inhibition, % at 20 µM;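 active = inhibition at 20 µM, scaled to each plate's controls, above about 33%, limit read from the data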
# Target sequence (O00487 whole entry, looked up): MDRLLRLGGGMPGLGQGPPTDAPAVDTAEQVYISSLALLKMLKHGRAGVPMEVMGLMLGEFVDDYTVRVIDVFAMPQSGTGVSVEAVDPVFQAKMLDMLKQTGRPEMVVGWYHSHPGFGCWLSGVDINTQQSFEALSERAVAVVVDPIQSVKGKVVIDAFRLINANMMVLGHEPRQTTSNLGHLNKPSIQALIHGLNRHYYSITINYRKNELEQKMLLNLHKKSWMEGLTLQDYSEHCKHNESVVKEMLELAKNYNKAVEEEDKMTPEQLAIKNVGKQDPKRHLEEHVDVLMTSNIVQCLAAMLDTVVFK
# DNMT1 block = inhibitors of human DNMT1; P26358; DNMT1 molecular beacon, Hinp1I cleavage, fluorescence; inhibition (reported as % activation of signal), % at 10 µM; hit rate 0.83% among 360,000; in the data active = inhibition above about 50%
# SUMO1 PPI mod = SUMO1-SIM interaction modulation; P63165; SUMO1 binding to a labelled peptide, TR-FRET, 1 h; inhibition, % at 20 µM; hit rate 0.33% among 360,000; in the data active = inhibition above about 37%
# Target sequence (P63165 whole entry, looked up): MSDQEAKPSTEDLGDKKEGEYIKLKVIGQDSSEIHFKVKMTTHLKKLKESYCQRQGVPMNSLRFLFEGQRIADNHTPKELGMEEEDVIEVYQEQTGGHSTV
# LMPTP inh = LMPTP (human) inhibition. recombinant LMPTP-A, OMFP fluorogenic substrate, fluorescence intensity. hit rate 0.22% among 360,000. inhibition, % at 20 µM. P24666;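 active = compounds that cut the enzyme signal by at least half of the control window in the single-dose screen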
# Target sequence (P24666 whole entry, looked up): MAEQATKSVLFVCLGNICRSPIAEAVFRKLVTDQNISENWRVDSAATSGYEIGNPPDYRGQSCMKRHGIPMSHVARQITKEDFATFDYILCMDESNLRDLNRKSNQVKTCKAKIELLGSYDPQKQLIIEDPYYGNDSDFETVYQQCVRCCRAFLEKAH
#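 Buffer or medium: Bis-Tris pH 6.0, DTT, detergent; Assay system: LMPTP-A enzyme; Quantity: 0.625 nM enzyme; Detection: endpoint fluorescence intensity; Times: 50 min dark incubation at room temperature; Controls: substrate-only low control, DMSO enzyme-plus-substrate high control; Doses: single 20 µM dose; Read-out: percent inhibition versus substrate-only and uninhibited controls; Reagent: 400 µM OMFP.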
# STEP inh = blocks human striatal-enriched tyrosine phosphatase; hit rate 0.25% among 360,000; AID 588621; recombinant STEP, OMFP fluorogenic substrate, fluorescence; inhibition, % at 20 µM;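 active = inhibition at 20 µM, scaled per plate between control wells, above about 37%, limit read from the data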
#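 System: STEP phosphatase, cell-free reaction; Buffer or medium: Bis-Tris pH 6.0 buffer with DTT, detergent; Incubation: 20 min at room temperature, dark; Measured by: fluorescence, 480/540 nm.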
# Beacon interf DR = beacon fluorescence artifact, dose response counter-screen | AID 602382 | molecular beacon fluorescence, spectral interference counter-screen | IC50, µM | shares compounds with DNMT1 block | 200 tested, under 10 active; call rule not given here
# DNMT1 confirm = confirmation of human DNMT1 inhibitors | shares compounds with DNMT1 block | DNMT1 molecular beacon HinP1I cleavage, fluorescence | hit rate 8% among 2,300 | inhibition, % at 10 µM;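 active = average inhibition of at least 30% in the single-concentration confirmation test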
# DNMT1 interf = counter-screen for DNMT1 inhibitors: spectral interference. AID 602387. DNMT1 molecular beacon spectral interference counterscreen, fluorescence 485/520. hit rate 1% among 2,300. shares compounds with DNMT1 block. activation (fluorescence interference), % at 10 µM;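 active = activation of at least 30% at 10 µM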;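 also: DNMT1 catalytic domain with a HinP1I cleavage step and a FAM/dabcyl DNA beacon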
# Hits are given with their value; 0 = inactive; - = no result given. The list is not random: actives were taken first. Their share in the collection is about 2.3%.
SMILES,Scp1 inh,Rpn11 inh,DNMT1 block,SUMO1 PPI mod,LMPTP inh,STEP inh,DNMT1 confirm,DNMT1 interf,others
COCC(=O)OCC(=O)N1N=C(c2ccc(Cl)cc2)CC1c1ccco1 (centres undefined),0,0,0,0,0,0,-,-,
CCC(=O)Nc1ccc2nc3c(=O)[nH]c(=S)[nH]c3nc2c1,67.5,0,54.6,0,0,0,0,0,
NC(=O)c1c(N)[nH]c(C(=O)c2ccccc2)c1-c1ccccc1Br,-,-,-,0,0,-,-,-,
O=C1c2ccccc2-c2c1c1ccccc1c(=O)n2-c1ccccc1,0,0,0,0,0,0,0,0,
CN(C)S(=O)(=O)N(CC(=O)N(Cc1ccccc1)Cc1ccccc1)c1ccccc1,0,0,55.5,0,0,0,0,0,
Cn1c(NCCCO)nc2c1c(=O)n(Cc1ccccc1F)c(=O)n2C,0,0,0,0,0,0,-,-,
C=CCn1c(N)c(C(=O)OC(C)CC)c2nc3ccccc3nc21 (centres undefined),0,0,70,0,0,0,0,0,
CCCOc1ccc(S(=O)(=O)n2cc(F)c(=O)[nH]c2=O)cc1,0,0,0,0,0,0,-,-,
COc1cc(/C=C(\C#N)C(=O)NCc2ccccc2)ccc1OCc1ccc(C(=O)O)cc1,0,0,0,0,0,0,-,-,
Cc1ccc(/C=C/C(=O)O)cc1S(=O)(=O)Nc1ccc(C(=O)O)cc1,0,0,67.4,0,0,0,0,0,
CCN(C(=O)COC(=O)CCOc1ccc(C(C)(C)C)cc1)c1c(N)n(Cc2ccccc2)c(=O)[nH]c1=O,0,0,63.4,0,0,0,0,0,
O=C(O)/C=C/c1ccc([N+](=O)[O-])o1,58,0,75,0,0,0,0,0,
CC(C)(C)NC(=O)Cc1ccc(S(=O)(=O)N2CCCC2)s1,0,0,72.2,0,0,0,0,0,
CCCN(CCC)CC(O)Cn1cc(/C=C/C(=O)c2cccs2)c2ccccc21 (centres undefined),0,-,0,0,0,0,-,-,
COc1ccccc1/C=C/C(=O)Nc1cccc(S(=O)(=O)N2CCOCC2)c1,0,0,0,0,0,0,-,-,
Cc1cccc(/C=N/n2c(C)cc(C)c(C#N)c2=O)c1,0,0,0,0,0,0,-,-,
CCOc1cccc2cc(-c3nnc(NCc4ccc5c(c4)OCO5)s3)c(=O)oc12,0,0,70,0,0,0,0,0,
O=C(Nc1nnc(-c2ccccc2F)s1)Nc1ccccc1F,0,0,53,0,0,0,0,0,
O=[N+]([O-])c1ccccc1/C=C/C=N/n1c(-c2cc(-c3ccccc3)n[nH]2)n[nH]c1=S,0,0,53,0,0,0,0,0,
Cc1cc(=O)oc2c(C)c(OC(C)C(=O)NC(Cc3c[nH]c4ccc(O)cc34)C(=O)O)ccc12 (centres undefined),0,0,85,0,0,0,0,0,
CC1CCCCC1NC(=O)COC(=O)c1c2c(nc3ccccc13)/C(=C/c1ccco1)CC2 (centres undefined),68,0,95,0,0,0,0,0,
Cc1c(NC2=NC3(CCCCC3)Cc3ccccc32)c(=O)n(C)n1-c1ccccc1,0,0,82.7,0,0,0,0,0,
Cc1c(NC(=O)Nc2ccc(Cl)cc2Cl)c(=O)n(-c2ccccc2)n1C,0,0,0,0,0,0,-,-,
COc1ccc(S(=O)(=O)NCc2cccnc2)cc1OC,0,0,56,0,0,0,0,0,
N#Cc1c(NC(=O)CSc2nnc(-c3ccco3)n2-c2ccccc2)sc2c1CCC2,0,0,67.1,0,0,0,0,0,
SMILES,Scp1 inh,Rpn11 inh,DNMT1 block,SUMO1 PPI mod,LMPTP inh,STEP inh,DNMT1 confirm,DNMT1 interf,others
Cc1cnn(-c2cc(N/N=C/c3ccccc3Cl)ncn2)c1,0,0,0,0,0,0,-,-,
CC(C)(C)OC(=O)NCc1ccc(NC(=O)c2nc[nH]c2C(=O)NCCCCNC(=O)c2[nH]cnc2C(=O)Nc2ccc(CNC(=O)OC(C)(C)C)cc2)cc1,0,0,61,0,0,0,0,0,
C(=C\c1ccco1)/c1ccc2ccccc2n1,0,0,80,0,57,0,0,0,
COc1cc(/C=C2\SC(=O)N(c3ccc(Cl)cc3)C2=O)cc([N+](=O)[O-])c1O,55,0,86,106,84,97,0,0,
O=C(Nc1ccc(N2CCCC2)cc1)c1cc(Br)ccc1Cl,0,0,50.5,0,0,0,0,0,
CN[C@H]1C[C@H]2c3[nH]c4ccc(-c5ccc(OC)cc5)cc4c3CCN2C(=O)[C@H]1[C@H](C)O,-,0,0,0,0,0,-,-,
O=C(N/N=C/c1ccc(OCc2ccccc2)cc1)c1ccncc1,0,0,0,0,0,0,-,-,
CN(C(=O)C1CCN(S(=O)(=O)c2cccs2)CC1)c1ccccc1,0,0,0,0,0,0,-,-,
O=C(/C=C/c1ccco1)NC(=S)Nc1cc(-c2nc3ccccc3s2)ccc1Cl,0,0,98,0,0,0,0,0,
COc1ccc(CCC(=O)OCC(=O)Nc2ccc3[nH]c(=O)[nH]c3c2)cc1,0,0,0,0,0,0,-,-,
O=c1cc[nH]c2c(Cl)cccc12,0,0,0,0,0,0,-,-,
O=C(Nc1ccnn1C1CCN(Cc2ccc(CO)o2)CC1)c1cccc(F)c1,-,0,0,0,0,0,-,-,
c1cnc2nc3c4ccccc4c4ccccc4c3nc2c1,0,0,52,0,0,0,0,0,
CCC(C)n1c(NC(=O)c2ccccc2)c(C#N)c2nc3ccccc3nc21 (centres undefined),0,-,73,43,0,0,0,0,
CC1(C)C(c2ccccc2)=[N+]([O-])CN1O,0,0,0,0,0,0,-,-,
O=C(/C=C/c1ccc(Cl)cc1)NC(=S)Nc1ccc(NC(=O)c2ccco2)cc1,0,0,58,0,0,0,0,0,
CC1=C(C(=O)OC(C)C)C(c2ccc(Cl)cc2)n2c(sc(=Cc3ccc(OCC(=O)O)cc3)c2=O)=N1 (centres undefined),-,-,104,106,88,87,105,0,Beacon interf DR=0
Nc1c(C(=O)NCc2ccccc2)c2nc3ccccc3nc2n1-c1ccc2c(c1)OCO2,0,0,56,0,0,0,0,0,
CC(C)(C)c1ccc(SCCc2ccccn2)cc1,0,0,0,0,0,0,-,-,
COc1ccc(OCC(=O)N2CCCC(Nc3ccc(C)c(C)c3)C2)cc1 (centres undefined),-,0,0,0,0,0,-,-,
